Test results: ChEMBL document CHEMBL1124612, “Synthesis and structure-activity relationships of a series of anxioselective pyrazolopyridine ester and amide anxiolytic agents” (J Med Chem, 1989)
Calls of active or inactive are those of the source. The calls are words filed in the database; no cut-off is given here.

Key:
[1] = system: Rattus norvegicus; assay: Minimum effective dose (po) tested for its anxiolytic activity in rat using the shock-induced suppression of drinking (SSD) test.; format: functional; conditions: read-out: MED
How it was run: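 Rats (n = 8 per dose) were dosed orally at one or more levels and then run in the shock-induced suppression of drinking conflict test. MED is the dose producing a significant rise (p < 0.05, Student's t test) in mean shocks accepted relative to vehicle-treated controls.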

[2] = target: GABA-A receptor; anion channel (Rattus norvegicus) (UniProt O09028+P15431+P18506+P18508+P19969+P20236+P23574+P23576+P28471+P28473+P30191+P62813+P63079+P63138+Q91ZM7+Q9ES14); assay: Displacement of [3H]flunitrazepam from GABA-A benzodiazepine receptor of rat cerebral cortex at 5000 nM; format: tissue-based
How it was run: (§1)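 Rat cerebral cortex membranes were incubated with [3H]flunitrazepam in the presence of the test agent at a single concentration (nM), run in triplicate with under 7% variation between values. Binding is reported as % inhibition of [3H]flunitrazepam binding.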

[3] = system: Rattus norvegicus; assay: Minimum effective dose (ip) tested for its anxiolytic activity in rat using the shock-induced suppression of drinking (SSD) test.; format: functional; conditions: read-out: MED
How it was run: (§2)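 Shock-induced suppression of drinking (Vogel-type conflict) in rats, with compounds given intraperitoneally at one or more dose levels, 8 rats per dose. MED is the lowest dose giving a significant increase (p < 0.05, Student's t test) in the mean number of shocks taken versus vehicle control.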

[4] = target: GABA-A receptor; anion channel; assay: Inhibition of [3H]flunitrazepam binding to GABA-A benzodiazepine receptor of rat cerebral cortex; format: tissue-based
[5] = system: Rattus norvegicus; assay: Minimum effective dose (ip) tested for its anxiolytic activity in rat using the shock-induced suppression of drinking (SSD) test; NS is No Significant activity at 25 mg/Kg; format: functional, organism-based; how it was run: as §2
[6] = system: Rattus norvegicus; assay: Minimum effective dose (ip) tested for its anxiolytic activity in rat using the shock-induced suppression of drinking (SSD) test; NS is No Significant activity at 25 mg/KG; format: functional, organism-based; how it was run: as §2
[7] = system: GABA-A receptor; anion channel; assay: Inhibition of [3H]flunitrazepam binding to GABA-A benzodiazepine receptor of rat cerebral cortex at 500 nM; format: tissue-based; how it was run: as §1
[8] = system: GABA-A receptor; anion channel; assay: Inhibition of [3H]flunitrazepam binding to GABA-A benzodiazepine receptor of rat cerebral cortex (Not Significant at 5000 nM); format: tissue-based; how it was run: as §1
[9] = system: Rattus norvegicus; assay: Minimum effective dose (ip) tested for its anxiolytic activity in rat using the shock-induced suppression of drinking (SSD) test; NS is No Significant activity at 50 mg/Kg; format: functional, organism-based; how it was run: as §2

CCCCCn1ncc2c(N)c(C(=O)OC(C)C)c(C)nc21
minimal effective dose [1]: 50 mg/kg
inhibition [2]: 48%

CCCCCn1ncc2c(N)c(C(=O)Nc3ccccc3)cnc21
minimal effective dose [3]: 50 mg/kg
IC50 [4]: 790 nM

C=CCOC(=O)c1c(C)nc2c(cnn2CCC2CC2)c1N
minimal effective dose [1]: 25 mg/kg
IC50 [4]: 16 nM

CCOC(=O)c1c(C)nc2c(cnn2CC)c1NC
MED [5]: inactive

C=CCOC(=O)c1c(C)nc2c(cnn2CC=C(C)C)c1N
MED [6]: inactive
IC50 [4]: 6.4 nM

CCCCCn1ncc2c(N)c(C(=O)OCCCC)c(C)nc21
minimal effective dose [3]: 50 mg/kg
IC50 [4]: 113 nM

C=CCOC(=O)c1c(C)nc2c(cnn2CCC#CC)c1N
minimal effective dose [1]: 25 mg/kg
IC50 [4]: 79 nM

CCCCCn1ncc2c(N)c(C(=O)OC)c(C)nc21
inhibition [2]: 54%

C=CCOC(=O)c1c(C)nc2c(cnn2CCC(C)C)c1N
minimal effective dose [1]: 50 mg/kg
IC50 [4]: 13 nM

C=CCN(CC=C)C(=O)c1cnc2c(cnn2CCCCC)c1N
minimal effective dose [1]: 25 mg/kg
IC50 [7]: Not Active

CCCCCn1ncc2c(N)c(C(=O)OCC3CC3)c(C)nc21
minimal effective dose [1]: 12.5 mg/kg
IC50 [4]: 131 nM

CCOC(=O)c1c(C)nc2c(cnn2CCC(C)CC)c1N (configuration not stated)
minimal effective dose [3]: 25 mg/kg
IC50 [4]: 79 nM

CCCCCn1ncc2c(N)c(C(=O)OCC)cnc21
MED [5]: inactive

CCCCCn1ncc2c(N)c(C(=O)OCCC3CC3)c(C)nc21
minimal effective dose [3]: 50 mg/kg
IC50 [4]: 51 nM

C=CCNC(=O)c1cnc2c(cnn2CCCCC)c1O
minimal effective dose [1]: 50 mg/kg
IC50 [7]: Not Active

CCCCCn1ncc2c(N)c(C(=O)NC3CC3)cnc21
minimal effective dose [1]: 12.5 mg/kg
IC50 [4]: 312 nM

CCOC(=O)c1c(C)nc2c(cnn2CC(C)CC)c1N (configuration not stated)
minimal effective dose [3]: 25 mg/kg
IC50 [4]: 391 nM

CCNc1c(C(=O)OCC)c(C)nc2c1cnn2CC
minimal effective dose [3]: 25 mg/kg
IC50 [8]: Not Active

C#CCN(CC#C)C(=O)c1cnc2c(cnn2CCCCC)c1N
minimal effective dose [1]: 12.5 mg/kg
IC50 [7]: Not Active

C#CCCCCn1ncc2c(N)c(C(=O)OCC=C)c(C)nc21
minimal effective dose [1]: 25 mg/kg
IC50 [4]: 8.6 nM

CCCCCn1ncc2c(N)c(C(=O)N(CC)CC)cnc21
minimal effective dose [1]: 25 mg/kg
IC50 [7]: Not Active

CCCCCn1ncc2c(N)c(C(=O)NCC)cnc21
minimal effective dose [1]: 12.5 mg/kg
IC50 [4]: 109 nM

CCCCCn1ncc2c(N)c(C(=O)O)c(C)nc21
minimal effective dose [9]: inactive
IC50 [8]: Not Active

CC#CCCn1ncc2c(N)c(C(=O)N(C)CCC)cnc21
minimal effective dose [1]: 12.5 mg/kg
IC50 [7]: Not Active

C#CCCCn1ncc2c(N)c(C(=O)OCC=C)c(C)nc21
minimal effective dose [1]: 12.5 mg/kg
IC50 [4]: 5.5 nM

C=CCNC(=O)c1c[n+]([O-])c2c(cnn2CCCCC)c1N
minimal effective dose [1]: 12.5 mg/kg
IC50 [4]: 53 nM

CCCCCn1ncc2c(N)c(C(=O)N(C)C)cnc21
minimal effective dose [1]: 12.5 mg/kg
IC50 [7]: Not Active

C#CCCn1ncc2c(N)c(C(=O)OCC=C)c(C)nc21
minimal effective dose [1]: 50 mg/kg
IC50 [4]: 160 nM

C#CCN(C)C(=O)c1cnc2c(cnn2CCCCC)c1N
minimal effective dose [1]: 6.3 mg/kg
IC50 [7]: Not Active

CC#CCNC(=O)c1cnc2c(cnn2CCCCC)c1N
minimal effective dose [1]: 6.3 mg/kg
IC50 [4]: 84 nM

CCCCCCn1ncc2c(N)c(C(=O)OCC)c(C)nc21
minimal effective dose [3]: 50 mg/kg
IC50 [4]: 320 nM

C=CCCCn1ncc2c(N)c(C(=O)OCC=C)c(C)nc21
minimal effective dose [1]: 25 mg/kg
IC50 [4]: 9.7 nM

C#CCNC(=O)c1cnc2c(cnn2CCCCC)c1N
minimal effective dose [1]: 6.3 mg/kg
IC50 [4]: 60 nM

C=CCCn1ncc2c(N)c(C(=O)OCC=C)c(C)nc21
minimal effective dose [1]: 25 mg/kg
IC50 [4]: 54 nM

CCOC(=O)c1c(C)nc2c(cnn2CC)c1N
minimal effective dose [3]: 75 mg/kg
IC50 [4]: 460 nM

C=CCOC(=O)c1c(C)nc2c(cnn2CCCC)c1N
minimal effective dose [1]: 25 mg/kg
IC50 [4]: 21 nM

CC#CCCn1ncc2c(N)c(C(=O)OCC)c(C)nc21
minimal effective dose [1]: 25 mg/kg
IC50 [4]: 590 nM

CCCCCn1ncc2c(N)c(C(=O)NCc3ccccc3)cnc21
minimal effective dose [1]: 25 mg/kg
IC50 [4]: 36 nM

CCCCCn1ncc2c(N)c(C(=O)N(CC)CCC)cnc21
minimal effective dose [1]: 25 mg/kg
IC50 [7]: Not Active

C#CCOC(=O)c1c(C)nc2c(cnn2CCCCC)c1N
minimal effective dose [1]: 25 mg/kg
IC50 [4]: 89 nM
